Sampled rows, rich in hits. Any-hit rate of the full collection: about 1.6%.
T cell modulator: T cell immune modulators affecting CD8 T cell-vesicle binding; 2C CD8+ T cell-vesicle binding, flow cytometry; stronger effect = lower value; response (vesicle binding), % at 7 µM; 330,000 tested, 0.068% active; AID 2052;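 active = response, share of CD8 T cells binding vesicles, and their 90th percentile fluorescence all below set limits, cut at about 80% in these data, passing the limit was not always enough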;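 note: values below 100% mean blocked vesicle binding to the CD8+ T cells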
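Material: murine 2C transgenic CD8+ T lymphocytes / Also added: QL9-peptide-loaded Drosophila micro-vesicles bearing Ld, ICAM-1 and B7-1 / Schedule: binding step 1.5 h, 37 °C, antibody labelling 20 min, ice / Signal: flow cytometry, PE anti-B7-1 (FL2) versus Alexa647 anti-CD8 (FL8), PFA-fixed / Evaluation: percent CD8+ FL2 mean versus row control / Benchmarks: naked versus QL9-loaded vesicles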
HKDC1 inhibitor: blocks human hexokinase HKDC1 activity; Q2TB90; recombinant HKDC1, G6PDH/diaphorase resazurin coupled fluorescence; inhibition, % at 20 µM; 340,000 tested, 0.16% active;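 active = inhibition above about 35% when tested at 20 µM, limit read from the data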;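 note: plate controls were DMSO wells with enzyme for no effect and DMSO wells lacking enzyme for full effect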
Target sequence (Q2TB90 whole entry, looked up): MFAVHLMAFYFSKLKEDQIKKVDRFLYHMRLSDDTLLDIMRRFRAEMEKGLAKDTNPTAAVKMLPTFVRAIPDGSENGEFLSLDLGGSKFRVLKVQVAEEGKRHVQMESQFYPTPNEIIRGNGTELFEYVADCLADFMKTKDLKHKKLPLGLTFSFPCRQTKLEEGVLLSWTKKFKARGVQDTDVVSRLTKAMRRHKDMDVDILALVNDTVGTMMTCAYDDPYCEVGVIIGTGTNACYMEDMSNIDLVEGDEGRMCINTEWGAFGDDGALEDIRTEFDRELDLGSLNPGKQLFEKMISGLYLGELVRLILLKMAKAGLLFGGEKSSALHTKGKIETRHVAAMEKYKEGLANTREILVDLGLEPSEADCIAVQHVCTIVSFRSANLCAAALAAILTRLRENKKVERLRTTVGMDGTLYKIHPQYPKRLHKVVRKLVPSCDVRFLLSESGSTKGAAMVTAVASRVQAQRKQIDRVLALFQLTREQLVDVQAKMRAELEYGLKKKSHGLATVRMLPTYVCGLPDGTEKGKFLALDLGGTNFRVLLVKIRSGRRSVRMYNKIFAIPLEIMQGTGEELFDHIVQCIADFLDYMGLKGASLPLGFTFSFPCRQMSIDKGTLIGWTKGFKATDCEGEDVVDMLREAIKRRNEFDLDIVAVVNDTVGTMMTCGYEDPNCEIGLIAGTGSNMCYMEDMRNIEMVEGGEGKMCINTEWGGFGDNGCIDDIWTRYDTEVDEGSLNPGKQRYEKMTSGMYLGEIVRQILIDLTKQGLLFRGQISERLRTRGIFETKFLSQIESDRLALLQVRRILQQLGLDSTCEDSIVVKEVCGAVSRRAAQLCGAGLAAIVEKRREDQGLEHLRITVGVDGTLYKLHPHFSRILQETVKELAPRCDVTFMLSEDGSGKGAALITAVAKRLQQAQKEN
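Test system: Recombinant HKDC1 (HK5) hexokinase enzyme, produced in-house | Input: HKDC1 at 5 µg/mL | Buffer or medium: Tris pH 8.0 buffer with MgCl2, Tween-20, BSA, BME | Schedule: 90 min reaction incubation at room temperature, dark | Technique: Resazurin-to-resorufin fluorescence via G6PDH and diaphorase coupling, 525/613 nm | Controls: DMSO wells with and without enzyme mix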
PKA-R1A act: activates the PKA-R1A holoenzyme complex; P00514+P68181; PKA-R1A dissociation, Cy5-IP20 fluorescence polarization; scaled: DMSO 0%, 113 µM cGMP 100%; activation, % at 11.4 µM; 340,000 tested, 0.083% active;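 active = percent activation above the mean of all tested compounds plus 3 SD, cut at about 19% in these data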;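 note: higher means more PKAc released from R1A so a rise in polarization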
ATG4B inh: blocks human ATG4B protease cleavage of LC3 substrate; ATG4B cleavage of LC3-PLA2, NBD-HPC fluorescence, 1 h; inhibition, % at 8.33 µM; 340,000 tested, 0.51% active; AID 504462; in the data active = inhibition above about 40%
PKA-R2B act: PKA-R2B complex activation; activation, % at 11.4 µM; AID 504700; P22694+P31323; 340,000 tested, 0.079% active; PKA-R2B holoenzyme dissociation, Cy5-IP20 fluorescence polarization; R2B truncated from residue 108, S112A mutant; 0% DMSO only, 100% 113 µM cGMP;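 active = activation above a cutoff set at the mean over all compounds plus 3 SD, cut at about 18% in these data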;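 note: higher means more holoenzyme dissociation and a rise in polarization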
PfGluPho inh: PfG6PD (Plasmodium falciparum) enzyme inhibition. PfGluPho enzyme, NADPH resazurin-diaphorase fluorescence. inhibition, % at 20 µM. 350,000 tested, 0.78% active;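 active = inhibition reaching at least a set limit at 20 µM in the primary screen, cut at about 59% in these data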;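 note: 0% = DMSO wells with substrate and 100% = DMSO wells lacking glucose-6-phosphate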
R2B FP artifact: fluorescence polarization artifact in PKA-R2B activator counter-screen. AID 504796. activation, % at 11.4 µM. shares compounds with PKA-R2B act. FP artifact counterscreen. 270 tested, 6% active; in the data active = activation above about 20%;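 note: Cy5 labelled IP20 peptide probe with compound but no PKA protein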
PKA-R2B act conf: PKA-R2B complex activation, confirmation; activation, % at 11.4 µM; AID 504797; fluorescence polarization; 270 tested, 9% active; shares compounds with PKA-R2B act; in the data active = activation above about 19%
* = called active by the depositor.

Results for Cc1cc(C(=O)NC2CCCN(Cc3ccc(Cl)cc3)C2)c(C)o1 (stereo not drawn) ?
T cell modulator: 321.0; HKDC1 inhibitor: 1.1; PKA-R1A act: 3.5; ATG4B inh: 11.3; PKA-R2B act: 20.1*; PfGluPho inh: 14.6; R2B FP artifact: 2.0; PKA-R2B act conf: 0.0

What do the screens show for `Cc1ccc(S(=O)(=O)Nc2cc(C(C(=O)OC(C)C)C(=O)C(F)(F)F)c(O)c3ccccc23)c(C)c1` (stereo not drawn)?
T cell modulator: 426.8; HKDC1 inhibitor: 26.2; PKA-R1A act: -0.5; ATG4B inh: 14.6; PKA-R2B act: -7.1; PfGluPho inh: 22.5

What do the screens show for `COc1cccc(C(=O)OCC(=O)c2ccc(Br)s2)c1OC`?
T cell modulator: 83.6; HKDC1 inhibitor: -3.3; PKA-R1A act: 2.1; ATG4B inh: -27.4; PKA-R2B act: -4.6; PfGluPho inh: 6.1

How did COCCn1c(SCC(=O)NCCc2ccccc2)nc2c([nH]c3ccccc32)c1=O do in these assays?
T cell modulator: 144.5; HKDC1 inhibitor: -1.9; PKA-R1A act: -6.4; ATG4B inh: 3.6; PKA-R2B act: 19.9*; PfGluPho inh: -2.0; R2B FP artifact: 3.2; PKA-R2B act conf: -0.5

Results for CCOc1ccc(NC(=O)CN2C(=O)NC3(CCCCCC3)C2=O)cc1 ?
T cell modulator: 339.1; HKDC1 inhibitor: -2.7; PKA-R1A act: -3.6; ATG4B inh: -7.2; PKA-R2B act: 20.0*; PfGluPho inh: -2.1; R2B FP artifact: -3.1; PKA-R2B act conf: -2.8

How did O=C(COC(=O)c1ccccc1O)NC1CCCc2ccccc21 (stereo not drawn) do in these assays?
T cell modulator: 474.2; HKDC1 inhibitor: -0.7; PKA-R1A act: 1.4; ATG4B inh: -6.5; PKA-R2B act: 21.1*; PfGluPho inh: -5.7; R2B FP artifact: 1.8; PKA-R2B act conf: 4.6

What do the screens show for `CCCc1c(C(=O)N/N=C/c2cccc3ccccc23)nnn1-c1nonc1N`?
T cell modulator: 159.6; HKDC1 inhibitor: 6.5; PKA-R1A act: -8.2; ATG4B inh: 4.9; PKA-R2B act: -7.3; PfGluPho inh: 1.4

How did Nc1cc(=O)[nH]c(SCC(=O)N2N=C(c3ccc(Cl)cc3)CC2c2ccco2)n1 (stereo not drawn) do in these assays?
T cell modulator: 248.1; HKDC1 inhibitor: 19.2; PKA-R1A act: -2.7; ATG4B inh: 3.3; PKA-R2B act: -4.6; PfGluPho inh: -21.6

Results for CC(C)Cc1nc2sc3c(NCc4ccco4)ncnc3c2c2c1COC(C)(C)C2 ?
T cell modulator: inactive; HKDC1 inhibitor: -1.9; PKA-R1A act: -7.5; ATG4B inh: 2.6; PKA-R2B act: -1.2; PfGluPho inh: 0.6

What do the screens show for `CCc1nc(SCc2ccc(Cl)cc2)n[nH]1`?
T cell modulator: 92.7; HKDC1 inhibitor: 5.0; PKA-R1A act: 0.4; ATG4B inh: -0.8; PKA-R2B act: 0.6; PfGluPho inh: 53.4

How did COC(=O)c1ccc(CSc2nc3ccccc3c(=O)n2-c2ccc(OC)c(OC)c2)o1 do in these assays?
T cell modulator: 177.0; HKDC1 inhibitor: -7.8; PKA-R1A act: 8.1; ATG4B inh: 19.4; PKA-R2B act: -7.1; PfGluPho inh: -2.5

How did C=CCNC(=O)c1ccc(-c2nc3ccccc3nc2-c2ccccc2)cc1 do in these assays?
T cell modulator: 366.4; HKDC1 inhibitor: 3.5; PKA-R1A act: 2.4; ATG4B inh: 12.9; PKA-R2B act: 22.0*; PfGluPho inh: 11.4; R2B FP artifact: -1.3; PKA-R2B act conf: 3.7

How did COc1ccc(C(=O)NC2(C(F)(F)F)N=C3SCCN3C2=O)cc1 (stereo not drawn) do in these assays?
T cell modulator: 403.2; HKDC1 inhibitor: 13.4; PKA-R1A act: -1.2; ATG4B inh: 5.5; PKA-R2B act: 19.5*; PfGluPho inh: 0.0; R2B FP artifact: 0.0; PKA-R2B act conf: -3.0

Results for COc1cccc(CNCc2ccccc2OC)c1 ?
T cell modulator: 231.4; HKDC1 inhibitor: -7.7; PKA-R1A act: -9.5; ATG4B inh: -4.3; PKA-R2B act: -3.9; PfGluPho inh: -2.6

How did COc1ccc(NS(=O)(=O)c2cc(NC(=O)c3ccccc3F)ccc2N2CCCC2)cc1 do in these assays?
T cell modulator: 223.0; HKDC1 inhibitor: -4.5; PKA-R1A act: -9.9; ATG4B inh: 7.3; PKA-R2B act: 19.3*; PfGluPho inh: 12.7; R2B FP artifact: -3.4; PKA-R2B act conf: -2.9

What do the screens show for `CCOC(=O)c1ccc(N(C(=O)CNC(=O)c2ccco2)C(C(=O)NCC2CCCO2)c2ccc(OC)c(OC)c2)cc1` (stereo not drawn)?
T cell modulator: 351.9; HKDC1 inhibitor: -4.8; PKA-R1A act: 7.1; ATG4B inh: -0.5; PKA-R2B act: 19.3*; PfGluPho inh: -2.8; R2B FP artifact: 2.0; PKA-R2B act conf: -1.6

Results for O=C(CSc1nnc(NC(=O)C2CC2)s1)Nc1ccc(F)cc1F ?
T cell modulator: inactive; HKDC1 inhibitor: -6.3; PKA-R1A act: 4.2; ATG4B inh: 8.8; PKA-R2B act: -1.3; PfGluPho inh: -2.6

How did Cc1ccccc1C(=O)Nc1cc(C(F)(F)F)ccc1-n1cncn1 do in these assays?
T cell modulator: 383.2; HKDC1 inhibitor: 5.8; PKA-R1A act: -2.5; ATG4B inh: -7.2; PKA-R2B act: 1.5; PfGluPho inh: 17.1

What do the screens show for `c1ccc(-c2nnc(OCCN3CCOCC3)c3ccccc23)cc1`?
T cell modulator: 268.4; HKDC1 inhibitor: -2.7; PKA-R1A act: -0.7; ATG4B inh: 1.1; PKA-R2B act: 18.4*; PfGluPho inh: 7.1; R2B FP artifact: -0.4; PKA-R2B act conf: -3.9

What do the screens show for `CC(=O)N1CCCC(C(=O)c2ccc3c4c(cccc24)CC3)C1` (stereo not drawn)?
T cell modulator: 670.5; HKDC1 inhibitor: -3.2; PKA-R1A act: 0.7; ATG4B inh: -9.4; PKA-R2B act: 25.1*; PfGluPho inh: 25.8; R2B FP artifact: 1.5; PKA-R2B act conf: 0.1

How did CC(C)c1ccc(C(=O)Nc2nnc(S(=O)(=O)N3CCCCC3)s2)cc1 do in these assays?
T cell modulator: 304.8; HKDC1 inhibitor: -0.9; PKA-R1A act: -0.6; ATG4B inh: -7.9; PKA-R2B act: -9.1; PfGluPho inh: -20.2

Results for O=C1NCCCN1C1OC(CO)C(O)C1O (stereo not drawn) ?
PKA-R1A act: 10.8; PKA-R2B act: 21.6*; PfGluPho inh: 0.0; R2B FP artifact: 5.5; PKA-R2B act conf: 5.6

Results for Cc1ccc2c(CC(=O)O)coc2c1 ?
T cell modulator: 370.7; HKDC1 inhibitor: -6.8; PKA-R1A act: 7.5; ATG4B inh: 4.2; PKA-R2B act: 19.1*; PfGluPho inh: -19.2; R2B FP artifact: -0.1; PKA-R2B act conf: -0.6

Screens (PubChem)
